# Assay outcomes deposited in PubChem BioAssay by several laboratories.
# RanGTP-Imp inh = inhibitors of RanGTP-importin-beta interaction, primary screen, biochemical, FRET, CFP-Ran, YFP-importin-beta, homogeneous | Ran GTPase (GTP-bound) - importin-beta complex | cell-free CFP-Ran/YFP-importin-beta FRET ratio | inhibition, % (concentration not given with the values) | 300,000 tested, 1.1% active | AID 2216, 2009;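 active = more than half of the replicate wells show a fall in the fluorescence ratio signal beyond about 16%, limit read from the data, passing the limit was not always enough; inconclusive = exactly half of the replicate wells pass the set limit; inactive = fewer than half of replicates pass the limit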;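 note: 0% = DMSO wells and 100% = Ran loaded with GDP instead of GTP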
# Runt-CBFb FRET = inhibitors of RUNX1 Runt–CBFb binding, primary screen, biochemical, FRET, Cerulean-Runt, Venus-CBFb, uHTS | Cerulean-Runt/Venus-CBFb FRET ratio 530/480, 1 h | 220,000 tested, 0.46% active | Runt-related transcription factor 1 (Homo sapiens) + Core-binding factor subunit beta … | inhibition, % at 20 µM | AID 1496, 2009;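 active = inhibition over about 50% at 20 µM in the single-dose screen, limit read from the data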;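 note: 0% = DMSO wells and 100% = excess unlabeled CBFb competitor control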
# Target sequence (Q01196 whole entry, looked up): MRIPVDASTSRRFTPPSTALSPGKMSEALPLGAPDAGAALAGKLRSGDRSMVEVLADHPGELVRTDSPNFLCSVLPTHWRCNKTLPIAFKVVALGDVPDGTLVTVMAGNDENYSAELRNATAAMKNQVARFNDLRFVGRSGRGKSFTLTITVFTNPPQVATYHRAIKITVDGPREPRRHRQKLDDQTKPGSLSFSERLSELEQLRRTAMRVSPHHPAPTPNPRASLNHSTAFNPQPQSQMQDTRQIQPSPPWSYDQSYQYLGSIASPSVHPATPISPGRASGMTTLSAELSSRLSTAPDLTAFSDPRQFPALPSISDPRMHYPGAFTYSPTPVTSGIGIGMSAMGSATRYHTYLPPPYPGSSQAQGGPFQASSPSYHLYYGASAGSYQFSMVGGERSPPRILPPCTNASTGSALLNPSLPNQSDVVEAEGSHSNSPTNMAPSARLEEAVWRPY
# Target sequence (Q13951 whole entry, looked up): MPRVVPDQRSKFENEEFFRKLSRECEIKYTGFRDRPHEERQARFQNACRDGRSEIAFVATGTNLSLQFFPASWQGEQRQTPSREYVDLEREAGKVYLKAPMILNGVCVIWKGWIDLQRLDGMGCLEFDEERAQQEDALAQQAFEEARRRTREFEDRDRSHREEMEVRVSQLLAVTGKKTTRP
#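 Assay system: Cerulean-Runt domain fusion protein, energy donor; Signal: fluorescence energy transfer, 422 nm excitation, 530/480 nm emission; Timing: 1 h compound exposure, room temperature; Control set: unlabeled CBFb; Medium: Tris buffer pH 7.5 with salts and BSA; Compound: single test concentration of 20 µM, 1% DMSO final; Probe or stimulus: Venus-CBFb 100 nM.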
# Runt-SMMHC FRET = inhibitors of RUNX1 Runt–CBFb-SMMHC binding, primary screen, biochemical, FRET, Cerulean-Runt, Venus-CBFb-SMMHC, uHTS. Runt-related transcription factor 1 (Homo sapiens) + Core-binding factor subunit beta …. Cerulean-Runt/Venus-CBFb-SMMHC FRET ratio 530/480, 1 h. inhibition, % at 20 µM. 220,000 tested, 0.74% active. AID 1434, 2008;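 active = mean inhibition across duplicate retests at 20 µM reaching about 50%, limit read from the data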;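 note: 0% = DMSO wells and 100% = wells with excess untagged CBFb-SMMHC; inhibitors lower the FRET ratio by blocking Runt binding to CBFb-SMMHC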
# Hck Nef HTS = inhibitors of Nef-activated human Hck kinase, primary screen, biochemical, Z-Lyte FRET, 384-well, Hck-YEEI; 220,000 tested, 0.68% active; inhibition, % at 20 µM; Recombinant Hck-YEEI plus Nef, Z-Lyte FRET kinase assay; Tyrosine-protein kinase HCK (Homo sapiens), P08631;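 active = Hck-Nef kinase inhibition above about 50%, limit read from the data; inactive = inhibition below that limit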;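 note: 0% = DMSO with Hck plus Nef and 100% = Hck alone without Nef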
# An asterisk follows results filed as active; ? = inconclusive; . = no result given. Sampled rows, rich in hits. Any-hit rate of the full collection: about 1.9%.
SMILES,RanGTP-Imp inh,Runt-CBFb FRET,Runt-SMMHC FRET,Hck Nef HTS
O=C(Nc1ccc(-n2nncc2-c2ccco2)cc1)c1cccc(F)c1,1.8,7.6,-0.4,-0.5
CCOCCCn1c(=NC(=O)c2cccs2)c(C#N)cc2c(=O)n3cccc(C)c3nc21,120.8*,76.2*,81.0*,20.2
CCOC(=O)c1cc2c(=O)n3ccccc3nc2n(Cc2ccco2)c1=NC(=O)c1cccnc1,2.7,52.0*,46.5,11.8
Cc1ccc(S(=O)(=O)c2cc3cc(Br)ccc3oc2=O)cc1,2.8,-8.2,-48.8,3.2
O=C(NS(=O)(=O)Oc1cccc(Cl)c1Cl)OC[C@@H]1CCCN2CCCCC12 (stereo partly specified),-4.5,2.5,-2.1,-9.6
COc1cc(/C=N/N2CCN(C3c4ccccc4-c4ccccc43)CC2)cc(OC)c1O,0.9,49.5,55.6*,1.8
Cc1c(N=Cc2ccco2)c(=O)n(-c2ccccc2)n1C,1.3,-1.0,-5.0,2.2
c1ccc(-c2cn3nc(-c4ccccc4)cnc3n2)cc1,.,0.4,0.1,2.5
CCOc1ccc(NC(=O)CCC(=O)O)cc1,24.3*,2.1,-0.1,1.3
CC1CCCN(c2nc3ccccc3nc2C(C#N)S(=O)(=O)c2ccccc2)C1 (stereo unspecified),-3.2,-14.2,-47.4,-0.1
CN(C)C(CNC(=O)C1CC(=O)N(Cc2ccccc2)C1)c1ccccc1 (stereo unspecified),1.9,.,.,.
CCc1cc2c(CN(C)Cc3ccccc3F)cc(=O)oc2cc1O,53.6*,.,.,.
COc1cccc(CC2(CO)CCN(S(=O)(=O)N(C)C)CC2)c1,17.7*,-0.3,-5.0,7.2
COc1cc(/C=N\Nc2nc(-c3ccc(C)cc3)c(NC(C)=O)s2)ccc1O,-1.1,14.9,-3.1,105.4*
COCCCn1c(=NC(=O)c2ccc3c(c2)OCO3)c(C#N)cc2c(=O)n3cccc(C)c3nc21,.,126.9*,154.9*,.
CC1Cc2cc(/C(O)=C3/C(=O)C(=O)N(CCN4CCOCC4)C3c3ccc(N(C)C)cc3)ccc2O1 (stereo unspecified),30.0*,.,.,.
Cc1c(O)ccc2c(CN(C)Cc3ccccc3)cc(=O)oc12,22.7*,46.0,81.2*,39.2
CCS(=O)(=O)C1=NN2C(=N)/C(=C\c3ccc(OC(=O)c4ccco4)c(Br)c3)C(=O)N=C2S1,0.1,.,.,.
Cc1cc(=O)oc2cc(OCC(=O)N3CCN(C(=O)C4COc5ccccc5O4)CC3)c(Cl)cc12 (stereo unspecified),0.3,.,.,.
CC12CC3(C)CC(C)(C1)CC(C(=O)NCc1ccccn1)(C2)C3,34.5*,-5.2,-2.3,-0.6
COc1ccc(OC)c(NC(=O)CSc2ncnc3c2cnn3-c2ccccc2Cl)c1,-1.7,-3.0,-0.1,12.7
Cc1nnc2sc(-c3ccc(NC(=O)c4ccc(-c5ccc(Cl)cc5Cl)o4)cc3)nn12,?,.,.,86.7*
Cn1c(NC(=O)c2cc(-c3ccc4c(c3)OCO4)nc3ccccc23)cc(=O)n(C)c1=O,-1.8,61.5*,4.8,0.1
O=C(O)CCCC(=O)N1CCN(c2nc(-c3ccccc3)c3ccccc3n2)CC1,20.4*,13.9,14.1,11.3
c1ccc(-c2nnc(-c3ccncc3)o2)cc1,0.5,0.1,0.7,2.1
SMILES,RanGTP-Imp inh,Runt-CBFb FRET,Runt-SMMHC FRET,Hck Nef HTS
COc1ccc(S(=O)(=O)C(C#N)c2nc3ccccc3nc2N2CCC(C)CC2)cc1 (stereo unspecified),27.0*,-1.1,-6.5,.
Cn1c(SCC(=O)N2CCc3ccccc32)nnc1-c1ccc(S(=O)(=O)N2CCCC2)cc1,-1.1,-0.4,-2.3,4.4
COc1ccc2o/c(=N\O)c(C(=O)Nc3ccc(C)cc3)cc2c1,3.7,20.9,62.6*,18.0
O=C(c1cc2c(ccc3ccccc32)oc1=O)N1CCCC1,-0.1,5.2,12.3,6.3
COc1cc(/C=C(/C#N)c2nc(-c3cc4ccccc4oc3=O)cs2)cc([N+](=O)[O-])c1O,.,-13.6,-28.9,113.8*
CCSc1nc(-c2ccccc2)c2cc(Cl)ccc2n1,1.9,0.7,1.4,1.8
O=C(Cn1c(=O)oc2ccccc21)Nc1nc(-c2ccccc2)cs1,-2.2,0.7,-2.5,-0.9
CN1/C(=C\C(=O)COC(=O)c2ccco2)C(C)(C)c2ccccc21,?,-1.0,0.8,-4.5
CN1CCN(C2=CC3=CC(=C(C#N)C#N)CCC3CC2)CC1 (stereo unspecified),.,-27.3,88.4*,0.3
Cc1cc2oc(=O)cc(CSc3nc(N)cc(N)n3)c2cc1C(C)C,?,-4.0,-1.4,2.8
CCc1ccc(NC(=O)N(C2CCCCC2)C(C)c2cccnc2)cc1 (stereo unspecified),5.2,1.3,0.7,-2.1
COC(=O)C1=C(C)NC2=C(C(=O)CCC2)C1c1ccsc1 (stereo unspecified),-1.2,1.1,4.9,16.8
CCc1cc2c(CN3CCN(Cc4ccccc4)CC3)cc(=O)oc2cc1O,87.7*,.,.,.
O=C(CSc1nc2c([nH]c3ccccc32)c(=O)n1-c1ccccc1)N1CCOCC1,5.9,9.2,1.7,-3.4
O=C(O)c1ccc(Nc2nc(-c3ccccc3)nc3ccccc23)cc1,-0.7,.,.,.
O=C(O)C1CC=CCC1C(=O)N1CCN(c2nc(-c3ccccc3)c3ccccc3n2)CC1 (stereo unspecified),12.4,9.9,30.1,5.5
CC1CN(c2sc(S(C)(=O)=O)nc2S(=O)(=O)c2ccc(Cl)cc2)CC(C)O1 (stereo unspecified),16.1*,.,.,.
c1ccc(Oc2c3ccccc3nc3ccccc23)cc1,8.6,33.8,74.3*,41.5
COc1ccc(Nc2nc3ccc(OC)cc3s2)cc1,1.8,-0.8,-5.4,11.5
CCCn1c(SCC(=O)NC(C)(C)C)nnc1C(C)C,0.3,1.8,-3.4,1.1
CCOC(=O)c1c(N)n(CC(C)NC(=O)C2CC2)c2nc3ccccc3nc12 (stereo unspecified),.,73.8*,162.7*,43.0
O=C(Oc1ccc2c3c(c(=O)oc2c1)CCCC3)c1cccs1,3.5,16.9,32.4,14.5
Cc1ccc(-c2cccc(NC(=O)C3C4C=CC(C4)C3C(=O)O)c2)o1 (stereo unspecified),2.5,16.9,8.2,9.7
CCCCCCc1cc2cc(S(=O)(=O)c3ccc(Cl)cc3)c(=O)oc2cc1O,166.5*,5.5,80.8*,109.5*
CCc1ccc(C2=CC(c3cc(Br)ccc3F)n3ncnc3N2)cc1 (stereo unspecified),.,-1.1,75.1*,-0.5
SMILES,RanGTP-Imp inh,Runt-CBFb FRET,Runt-SMMHC FRET,Hck Nef HTS
CCc1ccc(NC(=O)CN(c2cc(C)cc(C)c2)S(=O)(=O)c2c(C)[nH]c(=O)[nH]c2=O)cc1,20.9*,.,.,.
CC1=NOC(=O)/C1=C\c1ccc(-c2ccc(Cl)c(C(=O)O)c2)o1,3.1,6.9,-2.7,39.6
CCN(Cc1ccncc1)Cc1cn[nH]c1-c1ccc(OC)cc1F,-6.0,2.0,1.7,21.2
COc1ccc(C(C(=O)NC2CCCC2)N(Cc2cccnc2)C(=O)Cc2cccs2)c(OC)c1 (stereo unspecified),0.8,.,.,.
COC(=O)[C@@]1(Cc2ccc(OC)cc2)[C@H]2c3cc(C(=O)N4CCCC4)n(CCSCCO)c3C[C@H]2CN1C(=O)c1ccccc1,.,-0.1,-3.4,-1.6
COc1ccc(-n2c(Cc3cccn3C)nnc2SCC(=O)Nc2ccc3c(c2)OCO3)cc1,1.1,3.3,-2.4,-6.5
